In ChEMBL document CHEMBL3392955, “Thiol-derivatized minihepcidins retain biological activity” (Bioorg Med Chem Lett, 2015):
pEC50: −log10 of the molar value. The source made the active and inactive calls. The rule behind the calls is not given here.

Experiments:
Ferroportin = molecular target: T1, Ferroportin (Homo sapiens, UniProt Q9NP59); assay: Induction of human ferroportin degradation expressed in HEK293 cells after 24 hrs by flow cytometry; type: cell-based
T1 sequence (Q9NP59 whole entry): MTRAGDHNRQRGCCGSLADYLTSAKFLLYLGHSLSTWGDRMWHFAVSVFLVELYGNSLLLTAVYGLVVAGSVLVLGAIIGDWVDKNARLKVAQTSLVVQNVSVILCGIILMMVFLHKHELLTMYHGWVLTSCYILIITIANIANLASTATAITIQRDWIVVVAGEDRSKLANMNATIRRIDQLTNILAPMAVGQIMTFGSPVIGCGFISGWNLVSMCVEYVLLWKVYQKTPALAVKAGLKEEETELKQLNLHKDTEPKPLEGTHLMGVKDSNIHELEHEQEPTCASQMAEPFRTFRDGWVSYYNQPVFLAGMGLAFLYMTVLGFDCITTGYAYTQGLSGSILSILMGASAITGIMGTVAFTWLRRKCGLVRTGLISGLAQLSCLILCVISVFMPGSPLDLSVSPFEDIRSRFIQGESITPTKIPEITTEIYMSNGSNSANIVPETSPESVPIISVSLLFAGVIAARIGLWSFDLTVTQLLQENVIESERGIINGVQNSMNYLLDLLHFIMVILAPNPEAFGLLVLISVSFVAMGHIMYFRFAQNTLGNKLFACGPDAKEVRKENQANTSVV
Procedure, shortened: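 HEK293:TREX-Fpn-GFP cells (human ferroportin-GFP under a doxycycline-inducible promoter) plated on poly-D-lysine with 20 μM FAC. Fpn induced with 500 ng/mL doxycycline for 24 h, then washed off. Peptide exposure 24 h. Green fluorescence read by flow cytometry, gated against uninduced cells; induced untreated cells are the positive control.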

Mus musculus [1] = assay: Induction of human ferroportin degradationin C57BL/6 mouse assessed as decrease in serum iron at 50 to 100 nmol, ip measured after 6 to 24 hrs by colorimetric assay; type: functional, organism-based
Procedure, shortened: (§1)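 Mice dosed intraperitoneally with 50 or 100 nmoles peptide in 100 μL PBS; controls received 100 μL PBS. Killed at 6, 24 or 48 h. Serum from cardiac-puncture blood. Iron measured by microplate colorimetric assay on 50 μL serum. Result is % decrease versus mean serum iron of PBS-injected mice.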

Mus musculus [2] = assay: Induction of human ferroportin degradationin C57BL/6 mouse assessed as decrease in serum iron at 50 to 100 nmol, ip measured after 48 hrs by colorimetric assay; type: functional, organism-based; procedure, shortened: as §1
[3] = Stability of the compound in DMSO at room temperature after 30 days by LC/MS/MS analysis; type: physicochemical; conditions: read-out: Stability
Procedure, shortened: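 Compound kept as a 10 mM DMSO solution at room temperature for 30 days. Remaining intact compound (decomposition or sulfide oxidation) measured by LC/MS/MS.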

Row | Structure (SMILES) | pEC50 (Ferroportin) | other results
1 | CCCCCCCCCCCCCCCCNC(=O)CN(CC(N)=O)C(=O)CCCCCNC(=O)[C@H](Cc1ccccc1)NC(=O)[C@H](CCCNC(=N)N)NC(=O)[C@H](CS/C(=C\C(=O)OC)C(=O)OC)NC(=O)[C@H](CCCNC(=N)N)NC(=O)C[C@@H]1CCCN1C(=O)[C@@H](NC(=O)[C@H](Cc1cnc[nH]1)NC(=O)[C@@H](NC(=O)CNC(=O)CO)[C@@H](C)O)C(c1ccccc1)c1ccccc1 | 7.90 | 
2 | CCCCCCCCCCCCCCCCNC(=O)CN(CC(N)=O)C(=O)CCCCCNC(=O)[C@H](Cc1ccccc1)NC(=O)[C@H](CCCNC(=N)N)NC(=O)[C@H](CS/C=C\C(=O)O)NC(=O)[C@H](CCCNC(=N)N)NC(=O)C[C@@H]1CCCN1C(=O)[C@@H](NC(=O)[C@H](Cc1cnc[nH]1)NC(=O)[C@@H](NC(=O)CNC(=O)CO)[C@@H](C)O)C(c1ccccc1)c1ccccc1 | 6.66 | 
3 | CCCCCCCCCCCCCCCCNC(=O)CN(CC(N)=O)C(=O)CCCCCNC(=O)[C@H](Cc1ccccc1)NC(=O)[C@H](CCCNC(=N)N)NC(=O)[C@H](CS/C(=C\S(N)(=O)=O)c1ccccc1)NC(=O)[C@H](CCCNC(=N)N)NC(=O)C[C@@H]1CCCN1C(=O)[C@@H](NC(=O)[C@H](Cc1cnc[nH]1)NC(=O)[C@@H](NC(=O)CNC(=O)CO)[C@@H](C)O)C(c1ccccc1)c1ccccc1 | 7.47 | 
4 | CCCCCCCCCCCCCCCCNC(=O)CN(CC(N)=O)C(=O)CCCCCNC(=O)[C@H](Cc1ccccc1)NC(=O)[C@H](CCCNC(=N)N)NC(=O)[C@H](CS/C(=C\P(=O)(OCC)OCC)P(=O)(OCC)OCC)NC(=O)[C@H](CCCNC(=N)N)NC(=O)C[C@@H]1CCCN1C(=O)[C@@H](NC(=O)[C@H](Cc1cnc[nH]1)NC(=O)[C@@H](NC(=O)CNC(=O)CO)[C@@H](C)O)C(c1ccccc1)c1ccccc1 | 8.96 | Activity (Mus musculus [1]): Active; Activity (Mus musculus [2]): inactive; remaining at 720 h [3]: 99.5%

Further compounds by rising pEC50 (Ferroportin), results first:

Row | pEC50 (Ferroportin) | Structure (SMILES) | other results
5 | 7.98 | CCCCCCCCCCCCCCCCNC(=O)CN(CC(N)=O)C(=O)CCCCCNC(=O)[C@H](Cc1ccccc1)NC(=O)[C@H](CCCNC(=N)N)NC(=O)[C@H](CS/C(=C\C(=O)OCC)C(=O)OCC)NC(=O)[C@H](CCCNC(=N)N)NC(=O)C[C@@H]1CCCN1C(=O)[C@@H](NC(=O)[C@H](Cc1cnc[nH]1)NC(=O)[C@@H](NC(=O)CNC(=O)CO)[C@@H](C)O)C(c1ccccc1)c1ccccc1 | 
6 | 8.00 | CCCCCCCCCCCCCCCCNC(=O)CN(CC(N)=O)C(=O)CCCCCNC(=O)[C@H](Cc1ccccc1)NC(=O)[C@H](CCCNC(=N)N)NC(=O)[C@H](CS/C(=C\S(=O)(=O)C(C)(C)C)S(=O)(=O)C(C)(C)C)NC(=O)[C@H](CCCNC(=N)N)NC(=O)C[C@@H]1CCCN1C(=O)[C@@H](NC(=O)[C@H](Cc1cnc[nH]1)NC(=O)[C@@H](NC(=O)CNC(=O)CO)[C@@H](C)O)C(c1ccccc1)c1ccccc1 | 
7 | 8.08 | CCCCCCCCCCCCCCCCNC(=O)CN(CC(N)=O)C(=O)CCCCCNC(=O)[C@H](Cc1ccccc1)NC(=O)[C@H](CCCNC(=N)N)NC(=O)[C@H](CS/C(=C\C(N)=O)C(N)=O)NC(=O)[C@H](CCCNC(=N)N)NC(=O)C[C@@H]1CCCN1C(=O)[C@@H](NC(=O)[C@H](Cc1cnc[nH]1)NC(=O)[C@@H](NC(=O)CNC(=O)CO)[C@@H](C)O)C(c1ccccc1)c1ccccc1 | 
8 | 8.20 | CCCCCCCCCCCCCCCCNC(=O)CN(CC(N)=O)C(=O)CCCCCNC(=O)[C@H](Cc1ccccc1)NC(=O)[C@H](CCCNC(=N)N)NC(=O)[C@H](CS/C(=C\C(=O)OC(C)(C)C)C(=O)OC(C)(C)C)NC(=O)[C@H](CCCNC(=N)N)NC(=O)C[C@@H]1CCCN1C(=O)[C@@H](NC(=O)[C@H](Cc1cnc[nH]1)NC(=O)[C@@H](NC(=O)CNC(=O)CO)[C@@H](C)O)C(c1ccccc1)c1ccccc1 | 
